The record followed here is ChEMBL document CHEMBL1139970, “3,4-Dihydro-2H-benzo[1,4]oxazine derivatives as 5-HT6 receptor antagonists” (Bioorg Med Chem Lett, 2007).

For data set [1], the target named is 5-hydroxytryptamine receptor 6 (Homo sapiens, UniProt P50406). The data set can be described thus: Displacement of [3H]LSD from human recombinant 5HT6 receptor expressed in HEK293 cells. In kind it is cell-based. The essentials: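 Competition binding against [3H]LSD, run at 37 °C on HEK293 cells expressing recombinant human 5-HT6 receptor. Affinity is expressed as pKi, with standard deviation of the pKi estimates 0.05–0.3.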
5-hydroxytryptamine receptor 6, sequence (P50406 whole entry): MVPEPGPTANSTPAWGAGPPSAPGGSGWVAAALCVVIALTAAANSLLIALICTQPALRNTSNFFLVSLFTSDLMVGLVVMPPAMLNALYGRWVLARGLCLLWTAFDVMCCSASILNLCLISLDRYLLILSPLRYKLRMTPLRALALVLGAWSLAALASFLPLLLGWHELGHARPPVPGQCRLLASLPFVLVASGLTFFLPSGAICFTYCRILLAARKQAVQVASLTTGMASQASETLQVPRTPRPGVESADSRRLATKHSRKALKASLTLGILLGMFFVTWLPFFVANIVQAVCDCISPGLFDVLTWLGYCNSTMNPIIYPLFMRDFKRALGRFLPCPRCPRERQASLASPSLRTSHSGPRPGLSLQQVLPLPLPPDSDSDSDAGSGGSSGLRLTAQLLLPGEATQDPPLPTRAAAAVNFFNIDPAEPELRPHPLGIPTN

Data set [2] in a line: Ratio of drug level in brain to plasma in rat at 2 mg/kg, iv after 1 hr. Format: ADME, organism-based. Set-up: dose 2 mg/kg, route intravenous. The essentials: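 Rats received a single intravenous 2 mg/kg dose. At 1 h post-dose, drug levels in whole brain homogenate and plasma were quantified by HPLC–MS/MS, and the brain-to-plasma ratio was calculated.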
The target of data set [3] is T1, hERG (KCNH2) (Homo sapiens, UniProt Q12809). The data set is described as follows: Inhibition of hERG current by patch clamp electrophysiology assay. Format: toxicity. A general note: hERG is a cardiac potassium channel; its block is linked to QT prolongation.
T1 sequence (Q12809 whole entry): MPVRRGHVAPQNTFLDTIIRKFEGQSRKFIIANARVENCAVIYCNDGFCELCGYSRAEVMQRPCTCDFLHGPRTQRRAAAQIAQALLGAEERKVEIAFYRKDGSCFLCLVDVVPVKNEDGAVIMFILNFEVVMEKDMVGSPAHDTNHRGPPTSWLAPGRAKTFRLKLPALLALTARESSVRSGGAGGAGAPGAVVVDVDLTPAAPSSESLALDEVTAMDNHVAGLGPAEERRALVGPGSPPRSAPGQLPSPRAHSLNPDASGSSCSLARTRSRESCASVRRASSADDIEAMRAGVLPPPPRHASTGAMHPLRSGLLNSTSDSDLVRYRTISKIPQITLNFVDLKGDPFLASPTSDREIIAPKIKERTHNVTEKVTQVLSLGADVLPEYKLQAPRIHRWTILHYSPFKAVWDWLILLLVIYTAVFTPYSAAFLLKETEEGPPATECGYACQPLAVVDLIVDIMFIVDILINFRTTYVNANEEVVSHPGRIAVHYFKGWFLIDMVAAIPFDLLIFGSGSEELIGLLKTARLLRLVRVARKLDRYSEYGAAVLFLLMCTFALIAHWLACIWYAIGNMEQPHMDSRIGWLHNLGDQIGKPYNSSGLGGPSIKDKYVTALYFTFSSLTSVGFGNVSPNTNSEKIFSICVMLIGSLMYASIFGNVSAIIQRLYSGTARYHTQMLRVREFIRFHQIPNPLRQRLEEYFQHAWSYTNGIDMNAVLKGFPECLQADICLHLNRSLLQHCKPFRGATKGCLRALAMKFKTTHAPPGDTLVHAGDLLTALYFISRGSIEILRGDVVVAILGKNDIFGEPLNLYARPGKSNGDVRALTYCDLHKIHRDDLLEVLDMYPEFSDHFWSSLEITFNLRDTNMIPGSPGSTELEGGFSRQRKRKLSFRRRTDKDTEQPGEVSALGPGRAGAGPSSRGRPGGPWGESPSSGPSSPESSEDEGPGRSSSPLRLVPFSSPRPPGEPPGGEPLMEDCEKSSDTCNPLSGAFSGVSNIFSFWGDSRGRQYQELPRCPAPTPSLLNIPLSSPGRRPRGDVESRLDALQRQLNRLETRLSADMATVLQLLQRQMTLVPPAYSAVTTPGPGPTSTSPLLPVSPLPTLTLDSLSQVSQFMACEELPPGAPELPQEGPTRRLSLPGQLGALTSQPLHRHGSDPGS
Data set [4] has as its target T1, hERG (KCNH2). The data set is described as follows: Inhibition of hERG current at 1 uM by patch clamp electrophysiology assay. In kind it is toxicity. The essentials: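 Conventional patch-clamp electrophysiology measuring inhibition of hERG outward current at a single test concentration. Baseline set to 0%; mean with SEM from n = 2 cells.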

As a reminder, the Ki is the dissociation constant of the complex between target and ligand, obtained from inhibition or displacement. As to `O=S(=O)(c1ccccc1)N1CCOc2c(N3CCNCC3)cccc21`, the Ki in data set [1] was 12.6 nM. Usually Kp stands for tissue or fluid exposure divided by exposure in the circulation. By IC20 is commonly meant the concentration needed for an effect of 20%. A high value points to a need for much substance. As a reminder, the inhibition is the change of the read-out against control, counted positive when it falls. Read a low inhibition as little suppression. Take `O=S(=O)(c1ccccc1F)N1CCOc2c(N3CCNCC3)cccc21`: the Kp at 1 h in data set [2] was found to be 1.8. Also, it took 2200 nM to reach the 20% level against hERG (KCNH2) [3] (IC20). The same compound displayed an inhibition at 1 µM at hERG (KCNH2) [4] of 9.9%. In the case of `O=S(=O)(c1cccc(Cl)c1)N1CCOc2c(N3CCNCC3)cccc21`, the Ki in data set [1] was 2 nM. Besides, in data set [2], the Kp at 1 h was determined as 1.4.

As to `O=S(=O)(c1cccc(F)c1)N1CCOc2c(N3CCNCC3)cccc21`, the Ki in data set [1] is 10 nM. Turning to `CS(=O)(=O)Nc1cccc(S(=O)(=O)N2CCOc3c(N4CCNCC4)cccc32)c1`, the Ki in data set [1] was 200 nM. With `CS(=O)(=O)c1ccccc1S(=O)(=O)N1CCOc2c(N3CCNCC3)cccc21`, in data set [1], the Ki is 316 nM. Regarding `O=S(=O)(c1cccc2cccnc12)N1CCOc2c(N3CCNCC3)cc(Cl)cc21`, the Ki in data set [1] was 0.631 nM. With `Cc1cc(N2CCNCC2)c2c(c1)N(S(=O)(=O)c1ccccc1F)CCO2`, the Ki in data set [1] is 0.398 nM. Testing at 1 µM on hERG (KCNH2) [4] gave an inhibition of 26.5%. For `Cc1cc(N2CCNCC2)c2c(c1)N(S(=O)(=O)c1ccccc1C#N)CCO2`, the Ki in data set [1] was 2 nM. In addition, the inhibition at 1 µM on hERG (KCNH2) [4] was found to be 14.2%.

For `O=S(=O)(c1ccccc1F)N1CCOc2c(N3CCNCC3)cc(F)cc21`, the Ki in data set [1] was 0.631 nM. This compound yielded an inhibition at 1 µM on hERG (KCNH2) [4] of 26%. `O=S(=O)(c1ccccc1F)N1CCOc2c(N3CCNCC3)cc(Cl)cc21`: in data set [1], the Ki is 0.398 nM. In data set [2], the Kp at 1 h came to 2.7. Also, the inhibition at 1 µM on hERG (KCNH2) [4] turned out to be 45.2%. Take `COc1cc(N2CCNCC2)c2c(c1)N(S(=O)(=O)c1ccccc1)CCO2`: the Ki in data set [1] was 0.398 nM. In addition, the Kp at 1 h in data set [2] worked out at 0.8. Further, at hERG (KCNH2) [4], 1 µM produced 34% inhibition. Regarding `CC(C)(C)c1cc(N2CCNCC2)c2c(c1)N(S(=O)(=O)c1ccccc1F)CCO2`, the Ki in data set [1] was 7.94 nM. The same measure, in the same setting: as for `Nc1ccc(S(=O)(=O)N2CCOc3c(N4CCNCC4)cc(F)cc32)cc1`, the figure is 1.26 nM; as for `CC1(C)CN(S(=O)(=O)c2ccccc2F)c2cccc(N3CCNCC3)c2O1`, 0.316 nM. Consider `Nc1cccc2c1OCCN2S(=O)(=O)c1ccccc1F`, for which the Ki in data set [1] is 631 nM.

Consider `Cc1cc(N2CC(C)NC(C)C2)c2c(c1)N(S(=O)(=O)c1ccc(Cl)cc1)CCO2` (stereo not given), for which the Ki in data set [1] was 39.8 nM. Still for that read-out and setting: to `CC1(C)CN(S(=O)(=O)c2ccccc2)c2cc(F)cc(C3CCNCC3)c2O1` belongs 3.98 nM; to `CN(C)CCNc1cccc2c1OC(C)(C)CN2S(=O)(=O)c1cccc(F)c1`, 126 nM. As for `Cc1cc(N2CCNCC2)c2c(c1)N(S(=O)(=O)c1ccccc1)CCO2`, in data set [1], the Ki is 2.51 nM. In addition, in data set [2], the Kp at 1 h was 1. Besides, the inhibition at 1 µM at hERG (KCNH2) [4] turned out to be 23.2%. In the case of `COc1cc(N2CCNCC2)c2c(c1)N(S(=O)(=O)c1ccccc1F)CCO2`, in data set [1], the Ki is 0.158 nM.

As to `O=S(=O)(c1ccccc1F)N1CC2(CCC2)Oc2c(N3CCNCC3)cccc21`, the Ki in data set [1] is 0.631 nM. Turning to `O=S(=O)(c1ccccc1)N1CCOc2c(N3CCCNCC3)cc(Cl)cc21`, the Ki in data set [1] is 3.98 nM. For `O=S(=O)(c1ccccc1Cl)N1CCOc2c(N3CCNCC3)cccc21`, in data set [1], the Ki is 3.16 nM. In addition, the Kp at 1 h in data set [2] turned out to be 1.6. For the same compound, 1 µM produced 28.2% inhibition against hERG (KCNH2) [4]. Turning to `O=S(=O)(c1cccc2ccccc12)N1CCOc2c(N3CCNCC3)cc(Cl)cc21`, the Ki in data set [1] is 0.794 nM. Turning to `CC1(C)CN(S(=O)(=O)c2cccc(F)c2)c2cc(F)cc(C3CCNCC3)c2O1`, in data set [1], the inhibition constant (Ki) was 5.01 nM.
